In PubChem BioAssay one finds viability, differential viability (reversal) and inhibition data, which are given here for twelve compounds.

Test [1] is described as follows: SK-BR-3 cell growth inhibitors, pilot screen, 24 h, human (AID 572).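 Also: compound exposure lasted between 18 and 24 h rather than exactly 24 h; 100% = carrier-treated control wells.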 Particulars: SK-BR-3 viability, CellTiter-Glo luminescence, at 10 µM, stronger effect = lower value. For orientation: Cellular ATP, detected with luciferase, serves as a proxy for viable cell number.
Test [2] in a line: HUVEC growth inhibition – cell-based, human, primary screen (AID 575;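 active = viability at or below 30% in both replicate assays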;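 also: 100% = median of untreated cell wells with 0.1% DMSO on each plate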). Particulars: HUVEC proliferation, CellTiter-Glo luminescence, 72 h; at 10 µM; stronger effect = lower value. A digest of the protocol:
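Test system – primary HUVEC, no more than 12 passages · Dosing – one dose, 10 µM final, 0.1% DMSO · Times – 72 h treatment at 37 °C · Measured by – ATP-based CellTiter-Glo luminescent read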

Test [3] can be described thus: growth inhibitors of H69AR lung tumor, primary screen, human, duplicate replicates (AID 580;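 active = viability at or under a set limit in both replicates, limit being median viability minus 3 SD, cut at about 48% in these data, passing the limit was not always enough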;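 also: 100% = mean luminescence of untreated wells and 0% = no signal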). To be noted: H69AR lung tumor cells viability, ATP luminescence, 72 h; at 10 µM; stronger effect = lower value.
The nature of test [4]: reversal of MRP1-mediated doxorubicin resistance, pilot screen, H69AR cells, doxorubicin co-treatment (AID 601;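 active = viability loss from added drug above about 55%, and viability with drug at most 40%, in both replicates, limit read from the data, passing the limit was not always enough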). To be noted: CellTiter-Glo, 72 h, at 10 µM; for differential viability (reversal): stronger effect = higher value.
Test [5] can be described thus: 384-well plate pilot, post-Golgi transport modulator project, inhibition of yeast transport mutant growth (AID 636; in the data active = inhibition above about 31%). To be noted: absorbance 615 nm, about 18 h, stronger effect = higher value.
A short description of test [6]: growth suppression of yeast trafficking mutant, preliminary HTS, modulators of trafficking downstream of Golgi apparatus project, 1536-format plate, OD 615 nm (AID 637; in the data active = inhibition above about 30%). To be noted: yeast transport mutant growth, absorbance 615 nm, 18 h; stronger effect = higher value.
[7] abbreviates: H69AR cells + 2 uM doxorubicin, measured here: viability with 2 uM doxorubicin, stronger effect = lower value.
Setting [8] is: H69AR cells, compound alone cytotoxicity.

Several values for one entry are separate records, joined by “and”; a condition that tells them apart may be missing. Equal values may be shown once. Activity calls are given as the source filed them.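 The calls were made as follows, unless noted: active = viability at or below 10% of carrier control in both of two separate runs; inconclusive = viability at or below 10% in only one of the two runs; inactive = the rest.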

The term viability denotes a read-out of living cells in per cent, often relative to untreated cells. One may read the inhibition as the change of the read-out against control, counted positive when it falls. Turning to `Cc1ccc(S(=O)(=O)NCC(c2cccnc2)N(C)C)cc1` (stereo unspecified), the viability in test [1] was 96% (inactive); in test [2], 109% (inactive); in test [3], 95.1% (inactive); in test [4] (setting [7]), 103%; in test [4] (setting [8]) it was 95.1%. Also, the differential viability (reversal) in test [4] (H69AR cells + 2 uM doxorubicin) was -8.1% (inactive). Also, the inhibition is -5.75% (inactive) in test [5] and 1.82% (inactive) in test [6].
`COc1ccccc1OCCCn1c(=O)oc2ccccc21`: the viability in test [1] is 154% (inactive); in test [2], 90.1% (inactive); in test [3], 98.2% (inactive); in test [4] (setting [7]) it was 86.3%; in test [4] (setting [8]), 98.2%. Moreover, the differential viability (reversal) in test [4] (H69AR cells + 2 uM doxorubicin) was 11.9% (inactive). The figures for the inhibition in test [5] and in test [6] were -1.56% (inactive) and 2.79% (inactive), respectively.
Regarding `CN(C)CCCOC(=O)CCc1ccccc1`, the viability in test [1] was 95% (inactive); in test [2], 126% (inactive); in test [3], 96.3% (inactive); in test [4] (setting [7]) it was 93.9%; in test [4] (setting [8]) it was 96.3%. Also, the differential viability (reversal) in test [4] (H69AR cells + 2 uM doxorubicin) was 2.46% (inactive). Further, the inhibition in test [5] was -4.73% (inactive); in test [6] it was -7.09% (inactive).
`O=C1C(Cl)=C(NCC2CCCO2)C(=O)N1CCc1ccccc1` (stereo unspecified): the viability in test [1] is 75% (inactive); in test [2] it was 111% (inactive); in test [3], 87.4% (inactive); in test [4] (setting [7]), 79%; in test [4] (setting [8]) it was 87.4%. Besides, in test [4] (H69AR cells + 2 uM doxorubicin), the differential viability (reversal) was 8.39% (inactive). The inhibition is -0.82% (inactive) in test [5] and -4.03% (inactive) in test [6].
As for `COc1ccccc1NC(=O)CSc1nnc(Cn2nnc(-c3ccccc3)n2)n1-c1ccccc1`, the viability in test [1] was 63% (inactive); in test [2], 88.7% (inactive); in test [3], 87.4% (inactive); in test [4] (setting [7]), 92.8%; in test [4] (setting [8]), 87.4%. Further, the differential viability (reversal) in test [4] (H69AR cells + 2 uM doxorubicin) is -5.36% (inactive). Also, the inhibition in test [5] is -5.75% (inactive); in test [6], -1.45% (inactive).
In the case of `N#Cc1cnc(SCCc2ccccc2)nc1N`, the viability in test [1] was 78% (inactive); in test [2], 102% (inactive); in test [3], 97.8% (inactive); in test [4] (setting [7]), 91.2%; in test [4] (setting [8]) it was 97.8%. For the same compound, the differential viability (reversal) in test [4] (H69AR cells + 2 uM doxorubicin) is 6.68% (inactive). For the same compound, the values for the inhibition in test [5] and in test [6] were -5.14% (inactive) and 0% (inactive), respectively.
`CSc1oc(-c2ccccc2)nc1S(=O)(=O)c1ccc(F)cc1`: the viability in test [1] was 92% (inactive); in test [2], 73.2% (inactive); in test [3], 82.6% (inactive); in test [4] (setting [7]), 82.1%; in test [4] (setting [8]), 82.6%. In addition, the differential viability (reversal) in test [4] (H69AR cells + 2 uM doxorubicin) was 0.495% (inactive). Further, the inhibition is -6.3% (inactive) in test [5] and -1.61% (inactive) in test [6].
As for `Cc1nnc(Nc2ccccn2)c2ccccc12`, the viability in test [1] is 89% (inactive); in test [2], 81.1% (inactive); in test [3], 87.3% (inactive); in test [4] (setting [7]) it was 89.8%; in test [4] (setting [8]) it was 87.3%. In test [4] (H69AR cells + 2 uM doxorubicin), the differential viability (reversal) was -2.5% (inactive). For the same compound, the inhibition was 0.27% (inactive) in test [5] and -4.84% (inactive) in test [6].
With `CN(CCNC(=O)c1ccc(N2CCCC2=O)cc1)CCc1ccccc1`, the viability in test [1] was 72% (inactive); in test [2] it was 99% (inactive); in test [3] it was 101% (inactive); in test [4] (setting [7]), 92.6%; in test [4] (setting [8]) it was 101%. Besides, the differential viability (reversal) in test [4] (H69AR cells + 2 uM doxorubicin) is 8.74% (inactive). Also, the inhibition in test [5] was -7.95% (inactive); in test [6] it was 4.36% (inactive).
Turning to `CCN(CC)CC(=O)Nc1c(C)cccc1C`, the viability in test [1] is 101% (inactive) and 123% (inactive); in test [2], 97.3% (inactive) and 96.1% (inactive); in test [3] it was 107% (inactive) and 101% (inactive); in test [4] (setting [7]), 91.2% and 90%; in test [4] (setting [8]), 107% and 101%. In addition, the differential viability (reversal) in test [4] (H69AR cells + 2 uM doxorubicin) is 15.8% (inactive) and 10.7% (inactive). Also, the inhibition in test [5] was -3.38% (inactive); in test [6], -3.67% (inactive) and 1.67% (inactive).
As to `O=C(CCNS(=O)(=O)c1ccc(Br)s1)N1CCCCC1`, the viability in test [1] is 90% (inactive); in test [2], 107% (inactive); in test [3] it was 94.2% (inactive); in test [4] (setting [7]), 86.5%; in test [4] (setting [8]), 94.2%. Further, the differential viability (reversal) in test [4] (H69AR cells + 2 uM doxorubicin) is 7.65% (inactive). The inhibition in test [5] is -6.03% (inactive); in test [6], -4.19% (inactive).
As for `CN(C)CCC(c1ccc(Br)cc1)c1ccccn1` (stereo unspecified), the viability in test [1] was 110% (inactive); in test [2], 80.3% (inactive); in test [3] it was 102% (inactive); in test [4] (setting [7]) it was 91.4%; in test [4] (setting [8]) it was 102%. In test [4] (H69AR cells + 2 uM doxorubicin), the differential viability (reversal) is 10.6% (inactive). Besides, the values for the inhibition in test [5] and in test [6] were -2.73% (inactive) and -3.5% (inactive), respectively.
